Key:
[1] = system: ScN2a; experiment: Antiprion activity in ScN2a cells assessed as inhibition of protease-resistant prion protein accumulation; type: functional, cell-based; details: Mus musculus
Procedure, shortened: (§1)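 Mouse N2a cells carrying RML scrapie (ScN2a) or N2a#58 cells carrying Fukuoka-1 (F3), grown in Opti-MEM with 10% FBS. Compound added at passage (10% confluency), cells grown to confluence over 3–4 days, then lysed. Lysates digested with 10 µg/mL proteinase K for 30 min at 37 °C. PrP-res detected by SDS-PAGE/immunoblot with SAF83. IC50 is the concentration halving PrP-res relative to control.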

[2] = Antiprion activity in F3 cells assessed as inhibition of protease-resistant prion protein accumulation; type: functional, cell-based; details: Mus musculus, N2a #58 F3; procedure, shortened: as §1
[3] = Cytotoxicity against human NB69 cells by MTT assay; type: cell-based; details: read-out: LD50 (the source's name)
[4] = system: ScN2a; experiment: Cytotoxicity against mouse ScN2a cells by MTT assay; type: cell-based
[5] = Cytotoxicity against mouse F3 cells by MTT assay; type: cell-based; details: n2a #58 f3
[6] = Hydroxy radical scavenging activity by ESR spin-trapping method; type: functional
Procedure, shortened: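 A mixture of 25 mM H2O2, 25 mM DMPO and compound was UV-irradiated. Hydroxyl radical scavenging was expressed as IC50.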

[7] = Superoxide dismutase like activity assessed as inhibition of WST1 tetrazolium formation at 1 mM; type: functional; parameters: scale not given: the % may be the effect or the level left
Procedure, shortened: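 Xanthine-based photometric kit assay with WST-1 tetrazolium salt. Compound was tested at 1 mM.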

[8] = Superoxide dismutase like activity assessed as inhibition of WST1 tetrazolium formation at 1 mM in presence of 2 mM Cu(II); type: functional; parameters: scale not given: the % may be the effect or the level left

Row | Structure (SMILES) | IC50 [1] [nM] | IC50 [2] [nM] | CC50 [3] [nM] | Activity [4] [nM] | Activity [5] [nM] | IC50 [6] [nM] | Activity [7] [%] | Activity [8] [%]
1 | O=C(Nc1ccccc1)C1=NN(c2ccccc2)C(=O)C1 | 398 | 1580 | > 1000 | > 1000 | > 1000 |  |  | 
2 | O=C1CC(c2ccc([N+](=O)[O-])cc2)=NN1c1ccccc1 | 3 | 3 | > 1000 | > 1000 | > 1000 | 90 | 1.8 | 11.9
3 | CC1=NN(c2ccccc2)C(=O)C1CC(C)C (stereo not drawn) |  | 16 | > 1000 | > 1000 | > 1000 |  |  | 
4 | CC1=NN(c2ccccc2)C(=O)C1C(=O)c1ccccc1 (stereo not drawn) | 6 | 1000 | > 1000 | > 1000 | > 1000 | 610 |  | 
5 | CC1=NN(c2ccccc2)C(=O)C1C1CC1 (stereo not drawn) |  |  | > 1000 | > 1000 | > 1000 | 720 | 15.9 | 35.4
6 | O=C1CC(C(F)(F)F)=NN1c1ccccc1 | 398 | 631 | > 1000 | > 1000 | > 1000 | 810 | 13.4 | 7.4
7 | CC1=NN(c2ccccc2)C(=O)C1c1ccccn1 (stereo not drawn) | 79 | 631 | > 1000 | > 1000 | > 1000 |  |  | 
8 | CC1=NN(c2ccc(Cl)cc2)C(=O)C1 | 0.5 |  | > 1000 | > 100 | > 100 |  |  | 
9 | C=C[C@H]1CN2CC[C@H]1C[C@@H]2[C@@H](O)c1ccnc2ccc(OC)cc12 [QUINIDINE] | 5000 |  |  |  |  |  |  | 
10 | C=CC1CN2CC[C@H]1C[C@H]2[C@H](O)c1ccnc2ccc(OC)cc12 (single isomer, unassigned) [QUININE] | 10000 |  |  |  |  |  |  | 
11 | O=C(NC1=NN(c2ccccc2)C(=O)C1)NC1CCCC1 | 126 | 158 | > 1000 | > 1000 | > 1000 |  |  | 
12 | C=C(C)C1=NN(c2ccccc2)C(=O)C1 | 158 | 794 | > 1000 | > 1000 | > 1000 |  |  | 
13 | COc1ccc(N2N=C(C)CC2=O)cc1 |  |  | > 1000 | > 100 | > 100 |  |  | 
14 | COc1ccc(C2=NN(c3ccccc3)C(=O)C2)cc1 |  |  | > 1000 | > 100 | > 100 |  |  | 
15 | CC1=NN(c2ccccc2)C(=O)C1c1ccccc1 (stereo not drawn) | 40 | 1 | > 1000 | > 100 | > 100 | 790 |  | 
16 | O=C1CC(c2ccccc2)=NN1c1ccccc1 |  |  | > 1000 | > 100 | > 100 |  |  | 
17 | CC1=NN(c2ccccc2)C(=O)C1 [EDARAVONE] | > 1000 |  |  |  |  | 250 | 0.6 | 5.7
18 | O=C(NC1=NN(c2ccccc2)C(=O)C1)c1ccccc1 | 2000 | 1260 | > 1000 | > 1000 | > 1000 | 220 | 9.2 | 3.2
19 | O=C1CC(Cc2ccccc2)=NN1c1ccccc1 |  |  | > 300 | > 1000 | > 1000 |  |  | 
20 | O=C(NC1=NN(c2ccccc2)C(=O)C1)Oc1ccccc1 |  |  |  | > 1000 | > 1000 | 380 | 5.6 | 11.6
21 | CC1=NN(C2CCCCC2)C(=O)C1 | 13 | 25 | > 1000 | > 1000 | > 1000 |  |  | 
22 | COC(=O)NC1=NN(c2ccccc2)C(=O)C1 | 6 | 501 | > 1000 | > 1000 | > 1000 |  |  | 

Reference: ChEMBL document CHEMBL1148815, “New series of antiprion compounds: pyrazolone derivatives have the potent activity of inhibiting protease-resistant prion protein accumulation” (J Med Chem, 2007)
